Data published in ChEMBL document CHEMBL4024729, “Copalic acid analogs down-regulate androgen receptor and inhibit small chaperone protein” (Bioorg Med Chem Lett, 2017).
pIC50: −log10 of the molar value. Active and inactive are the calls of the source. No cut-off for these calls is given here.

Columns and labels:
[1] = target: Heat shock protein beta-1 (Homo sapiens) (UniProt P04792); assay: Inhibition of heat shock protein 27 in human LNCaP cells assessed as decrease in AR protein level after 48 hrs by Western blot method; type: cell-based
Heat shock protein beta-1 (Homo sapiens), sequence (P04792 whole entry): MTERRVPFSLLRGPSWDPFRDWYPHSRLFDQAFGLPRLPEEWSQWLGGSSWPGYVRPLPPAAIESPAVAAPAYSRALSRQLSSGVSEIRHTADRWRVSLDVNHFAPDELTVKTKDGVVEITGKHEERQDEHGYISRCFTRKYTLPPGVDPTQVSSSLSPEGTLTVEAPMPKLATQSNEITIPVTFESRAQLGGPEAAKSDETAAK
Summary of the method: (§1)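 LNCaP cells treated with DMSO or compound for 48 h. Whole-cell extracts probed by Western blot with specific antibodies against AR and β-actin. Three independent experiments.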

[2] = organism: Homo sapiens; assay: Inhibition of alpha crystallin (unknown origin) assessed as increase in DTT induced insulin aggregation at 10 uM pretreated for 5 mins followed by DTT addition measured after 45 mins
Summary of the method: (§2)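 Insulin 1 mg/ml stock and alpha-crystallin 5 mg/ml stock mixed in PBS containing compound. Incubated 5 min at 37 °C, then aggregation started with 1 M DTT stock. A400 followed for 45 min at 37 °C. Controls were insulin with or without alpha-crystallin in 0.1% DMSO. Triplicate wells; three independent experiments.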

[3] = test system: LNCaP; assay: Growth inhibition of human LNCAP cells after 72 hrs by MTT assay; type: functional, cell-based
Summary of the method: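 LNCaP cells treated with DMSO or a range of compound concentrations, four replicates each, for 72 h. Viability read by MTT assay.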

[4] = target: Heat shock protein beta-1 (Homo sapiens) (UniProt P04792); assay: Inhibition of heat shock protein 27 in human LNCaP cells assessed as decrease in AR protein level at 20 uM after 48 hrs by Western blot method; type: cell-based; summary of the method: as §1
[5] = target: Heat shock protein beta-1 (Homo sapiens) (UniProt P04792); assay: Inhibition of heat shock protein 27 in human LNCaP cells assessed as decrease in AR protein level at 5 uM after 48 hrs by Western blot method; type: cell-based; summary of the method: as §1
[6] = Effect on DTT interaction with insulin at <= 10 uM measured after 45 mins; summary of the method: as §2
[7] = target: Heat shock protein beta-1 (Homo sapiens) (UniProt P04792); assay: Inhibition of heat shock protein 27 in human LNCaP cells assessed as decrease in AR protein level at 200 uM after 48 hrs by Western blot method; type: cell-based; summary of the method: as §1

Row | SMILES | AR protein decrease (active/not active) [4] | inhibition [7] | also measured
1 | C=C1CC[C@@H]2C(C)(C)CCC[C@@]2(C)[C@@H]1CC/C(C)=C/C(=O)Nc1ccc(OC)cc1 | Active |  | inhibition [1]: Dose-dependent effect; inhibition [2]: Active; pIC50 [3]: 5.76; inhibition [5]: Active; Activity [6]: inactive
2 | C=C1CC[C@@H]2C(C)(C)CCC[C@@]2(C)[C@@H]1CC/C(C)=C/C(=O)NCCc1ccccc1 | Active |  | 
3 | C=C1CC[C@@H]2C(C)(C)CCC[C@@]2(C)[C@@H]1CC/C(C)=C/C(=O)Nc1cccc(Br)c1 | Active |  | 
4 | C=C1CC[C@@H]2C(C)(C)C(OC(C)=O)CC[C@@]2(C)[C@@H]1CC/C(C)=C/C(=O)O (stereo partly drawn) |  | Active | 
5 | C=C1CC[C@@H]2C(C)(C)CCC[C@@]2(C)[C@@H]1CC/C(C)=C/C(=O)Nc1ccc(C#N)cc1 | Active |  | inhibition [1]: Dose-dependent effect; inhibition [2]: Active; pIC50 [3]: 5.01
6 | C[C@@H]1CC[C@@]2(C)C(C(=O)O)=CCC[C@@H]2[C@@]1(C)CCc1ccoc1 |  | Active | 
7 | C=C1CC[C@@H]2C(C)(C)CCC[C@@]2(C)[C@@H]1CC/C(C)=C/C(=O)Nc1ccc(I)cc1 | Active |  | 
8 | C=C1CC[C@@H]2C(C)(C)CCC[C@@]2(C)[C@@H]1CC/C(C)=C/C(=O)Nc1ccc(C)cc1 | Active |  | 
9 | C=C1CC[C@@H]2C(C)(C)CCC[C@@]2(C)[C@@H]1CC/C(C)=C/C(=O)O | inactive | Active | 
